Cav3 T inh: inhibitors of human Cav3.2 T-type calcium channel; O95180; Cav3.2-expressing cells, Fluo-4 calcium fluorescence FDSS; stronger effect = lower value; B-score at 10 µM; 4% of 100,000 active;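 active = single-dose well whose peak fluorescence ratio is a statistical outlier from its plate by either plate-standardised score or position-corrected B-score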
PTK2B oligo ant: antagonists of human Pyk2 oligomerization; Q14289; Q293 cells, Pyk2 FERM NanoBiT luminescence; stronger effect = lower value; z-score (the deposit names both 25 µM and 10 µM); 0.83% of 99,000 active;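 active = Z-score of -3 or lower, scaled per plate to the spread of control and sample wells; inactive = z-score above -3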;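 also: negative z-score means lost luminescence so less FERM oligomerization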
Rev-RRE block: HIV Rev-RRE protein-RNA interaction inhibition; P05866; Rev peptide-RRE RNA binding, FRET; inhibition, % at 8 µM; 0.79% of 97,000 active; AID 704;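 active = inhibition above the screen-wide mean plus 3 SD, cut at about 35% in these data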;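 also: 0% = median DMSO wells and 100% = median Neomycin B control wells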
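Assay system: Rev peptide and RRE RNA, both fluorescently labelled; times: 5 min preincubation and 15 min binding, 25 °C; detection: FRET, ex 480 nm, em 540 and 671 nm; read-out basis: % inhibition from 671/540 nm acceptor-to-donor ratio, scaled between controls; benchmarks: DMSO low control, neomycin B high control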
Plk1 PBD FP: blocks phosphopeptide binding to human Plk1 polo box domain. Plk1 PBD phosphopeptide binding, fluorescence polarization. P53350. AID 693. inhibition, %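 (tested at about 20 µM)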. 0.13% of 97,000 active; in the data active = inhibition above about 34%, passing the limit was not always enough
PLK1 inh: blocks human PLK1 kinase activity; P53350; recombinant PLK1 kinase, TR-FRET peptide phosphorylation; inhibition, % at 10 µM; 0.53% of 97,000 active; AID 619;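 active = inhibition of 50% or more in the single-concentration screen; inactive = inhibition below 50%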;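 also: 0% = DMSO max control and 100% = H-89 dihydrochloride min control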
FAK inh: FAK (human) kinase inhibition; Q05397; biochemical FAK kinase activity assay; inhibition, %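 (tested at 7 µM)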; 0.84% of 97,000 active; in the data active = inhibition above about 19%;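 also: 0% = DMSO and 100% = reference compound high control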
* marks the source's active call; other numbers are inactive results; / = no result given. Hits are enriched below; roughly 5.8% of the tested compounds scored in any of these assays.

SMILES | Cav3 T inh | PTK2B oligo ant | Rev-RRE block | Plk1 PBD FP | PLK1 inh | FAK inh
CSc1ccc(C2NC(=O)c3c(sc4c3CCN(C)C4)N2)cc1 (stereo unspecified) | / | / | 84* | -18 | -12 | 9
Cc1occc1-c1nnc(SCC(=O)N2CCOCC2)n1Cc1ccco1 | -0.8 | -0.27 | / | / | / | /
CCc1ccc(NC(=O)c2ccc3c(c2)C(=O)N(CCOC)C3Nc2ccc(CC)cc2)cc1 (stereo unspecified) | -2.5 | / | / | / | / | /
Cc1ccc(C(=O)Nn2c(N)c(S(=O)(=O)c3ccc(C)cc3)c3nc4ccccc4nc32)cc1 | -5.5* | -0.27 | 11 | -39 | -8 | 0
Cc1cc(C)cc(NC(=S)NCc2ccc3c(c2)OCO3)c1 | -4.8* | 0.06 | 1 | -8 | 3 | 4
COc1cccc(Nc2nnc(SCC(=O)N(CC(C)C)CC(C)C)s2)c1 | -7.2* | -1.7 | 8 | -7 | -8 | 4
COc1ccc(-n2c(Cc3cccn3C)nnc2SCC(=O)NC2CCCC2)cc1 | 0.28 | / | / | / | / | /
Cc1ccc(C(O)P(=O)(OC2CCCCC2)OC2CCCCC2)cc1 (stereo unspecified) | -4.2* | 0.63 | 6 | -9 | 13 | -1
CC(C)C[C@H]1C(=O)N2CCC[C@H]2[C@]2(O)O[C@](NC(=O)[C@@H]3C=C4c5cccc6[nH]c(Br)c(c56)CC4N(C)C3)(C(C)C)C(=O)N12 (stereo partly specified) | -4.8* | / | / | / | / | /
O=C(N/C(=C\c1cccc([N+](=O)[O-])c1)C(=O)N1CCCCC1)c1cccs1 | 0.82 | 0.7 | 4 | 25 | -4 | 3
CCOC(=O)CSc1nc(C(C)(C)C)cc(C(F)(F)F)c1C#N | 0.13 | -0.49 | 7 | 4 | 2 | 1
Cc1ccnn1CC(=O)N/N=C/c1ccc2c(c1)OCO2 | / | 0.78 | / | / | / | /
CCN1CCN(CC(=O)NC2CCCCC2)C(=O)C1=O | 0.027 | / | 10 | -13 | -2 | 4
CCN(CC)S(=O)(=O)c1cccc(NC(=O)Nc2cccc(C(F)(F)F)c2)c1 | -5.8* | -2.5 | 19 | 2 | -18 | 3
O=C(Oc1cccc(NC(=O)c2ccco2)c1)c1cccc(S(=O)(=O)N2CCCCC2)c1 | -1.5 | 0.43 | 14 | -3 | -13 | 0
Fc1ccc(Cn2nnnc2C(c2ccc(Cl)cc2)N2CCSCC2)cc1 (stereo unspecified) | -7.1* | -0.74 | 6 | 4 | -11 | -5
CCOc1ccc(Br)cc1S(=O)(=O)Nc1ccccc1N1CCOCC1 | -3.7 | -1.7 | 6 | -17 | 4 | 2
COc1cc(OC)cc(-c2nnc(SCC(=O)N3c4ccccc4Sc4ccccc43)o2)c1 | -2.7 | 0.44 | 11 | -7 | -14 | 1
NC(=S)n1[nH]c(-c2ccc([N+](=O)[O-])cc2)c(N=Nc2ccc(O)cc2)c1=O | / | -3.6* | 8 | -12 | 4 | 0
CCCOc1ccc(C(=O)NNC(=S)NC(=O)c2cc(-c3ccccc3)nc3ccccc23)cc1 | -7.3* | -0.67 | 0 | 29 | -5 | -5
CCCc1c(C)c2c(C)[nH]nc2oc1=O | 0.88 | -0.72 | 6 | 21 | 58* | 15
CCc1c(C)sc(NC(=O)c2ccco2)c1C(=O)N1CCCCC1 | 0.9 | 0.46 | 7 | -19 | -3 | 3
COc1cc(NS(=O)(=O)c2ccc(NC(=O)C34CC5CC(CC(C5)C3)C4)cc2)ncn1 | 1.4 | -0.81 | -3 | -8 | -4 | -2
O=C(CNS(=O)(=O)c1ccc(Br)cc1)N1CCN(c2ccc(F)cc2)CC1 | -7.8* | 0.13 | 10 | 2 | -13 | 1
Nc1cc(=O)[nH]c(SCc2ccc(Cl)cc2)n1 | -0.31 | 0.65 | 10 | -15 | -5 | -1
CCOC(=O)c1c(C=O)c(C)n(Cc2ccc(C)cc2)c1C | -6.1* | -2.7 | 13 | 29 | -2 | 1
COc1cc(NS(=O)(=O)c2ccc(C)c(C)c2)c(OC)cc1Cl | -6.6* | -1.6 | 15 | -9 | -10 | 0
Cc1ccc2nc3sc(C(=O)N4CCCc5ccccc54)c(N)c3cc2c1 | / | -0.38 | 49* | -57 | -4 | 2

Screening data: PubChem BioAssay, several laboratories
